# According to ChEMBL document CHEMBL3808300, “Atropisomer Control in Macrocyclic Factor VIIa Inhibitors” (J Med Chem, 2016):
# Experiments:
# Kallikrein-1 = Kallikrein-1 (Homo sapiens, UniProt P06870); assay: Inhibition of purified human tissue kallikrein 1 using H-D-Val-Leu-Arg-AFC as substrate
# Procedure, shortened: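 Uses purified human tissue kallikrein 1 at 37 °C. Ki is averaged from two independent experiments. The procedure follows an earlier published protocol.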
# Coagulation factor XI = Coagulation factor XI (Homo sapiens, UniProt P03951); assay: Inhibition of purified human factor 11a after 30 to 60 mins
# Procedure, shortened: (§1)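 Purified human enzyme, run at 25 °C. The reported Ki is the average of two experiments. The full protocol follows a previously published method.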
# Prothrombin = Prothrombin (Homo sapiens, UniProt P00734); assay: Inhibition of purified human thrombin after 30 to 60 mins; procedure, shortened: as §1
# [1] = target: Coagulation factor VII/tissue factor (Homo sapiens, UniProt P08709); assay: Inhibition of recombinant human Tissue factor/factor 7a using S2288 as substrate after 30 to 60 mins; format: protein-complex assay
# Procedure, shortened: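 Enzyme is recombinant human TF/FVIIa complex, assayed at 25 °C. Ki is the mean of two experiments, and the method is the published protocol.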
# Trypsin = Trypsin (Homo sapiens, UniProt P07477+P07478+P35030); assay: Inhibition of purified human trypsin after 30 to 60 mins; format: protein assay; procedure, shortened: as §1
# Coagulation factor X = Coagulation factor X (Homo sapiens, UniProt P00742); assay: Inhibition of purified human factor 10a using S2765 as substrate after 30 to 60 mins; procedure, shortened: as §1
# Coagulation factor X, sequence (P00742 41-179 limits assumed): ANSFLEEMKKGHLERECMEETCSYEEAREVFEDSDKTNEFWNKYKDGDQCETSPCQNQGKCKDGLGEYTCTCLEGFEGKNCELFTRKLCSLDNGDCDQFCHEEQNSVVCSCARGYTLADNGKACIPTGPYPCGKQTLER
# Coagulation factor X, sequence (P00742 235-488 limits assumed): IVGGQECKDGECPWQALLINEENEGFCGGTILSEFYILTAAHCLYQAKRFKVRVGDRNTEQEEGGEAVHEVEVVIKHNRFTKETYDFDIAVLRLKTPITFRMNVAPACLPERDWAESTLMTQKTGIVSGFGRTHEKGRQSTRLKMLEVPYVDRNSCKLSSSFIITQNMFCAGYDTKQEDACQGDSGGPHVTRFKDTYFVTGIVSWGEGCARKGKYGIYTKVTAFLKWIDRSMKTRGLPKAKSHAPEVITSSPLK
# Coagulation factor XI, sequence (P03951 19-387 limits assumed): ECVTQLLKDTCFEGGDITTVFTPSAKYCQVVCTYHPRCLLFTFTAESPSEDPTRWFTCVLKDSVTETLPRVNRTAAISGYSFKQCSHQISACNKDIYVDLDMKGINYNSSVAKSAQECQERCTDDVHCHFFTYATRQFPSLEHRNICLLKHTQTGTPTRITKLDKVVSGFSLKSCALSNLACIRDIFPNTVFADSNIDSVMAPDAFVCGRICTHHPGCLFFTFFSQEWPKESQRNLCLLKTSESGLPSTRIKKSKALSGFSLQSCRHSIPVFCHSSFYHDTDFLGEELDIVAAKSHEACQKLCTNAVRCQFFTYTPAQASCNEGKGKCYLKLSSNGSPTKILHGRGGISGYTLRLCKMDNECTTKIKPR
# Coagulation factor XI, sequence (P03951 388-625 limits assumed): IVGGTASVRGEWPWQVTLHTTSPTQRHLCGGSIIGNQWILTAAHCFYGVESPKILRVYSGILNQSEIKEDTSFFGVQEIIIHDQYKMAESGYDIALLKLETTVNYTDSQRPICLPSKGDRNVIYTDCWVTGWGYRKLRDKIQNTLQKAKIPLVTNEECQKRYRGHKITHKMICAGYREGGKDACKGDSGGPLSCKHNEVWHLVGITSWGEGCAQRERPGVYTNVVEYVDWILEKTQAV
# Kallikrein-1, sequence (P06870 whole entry): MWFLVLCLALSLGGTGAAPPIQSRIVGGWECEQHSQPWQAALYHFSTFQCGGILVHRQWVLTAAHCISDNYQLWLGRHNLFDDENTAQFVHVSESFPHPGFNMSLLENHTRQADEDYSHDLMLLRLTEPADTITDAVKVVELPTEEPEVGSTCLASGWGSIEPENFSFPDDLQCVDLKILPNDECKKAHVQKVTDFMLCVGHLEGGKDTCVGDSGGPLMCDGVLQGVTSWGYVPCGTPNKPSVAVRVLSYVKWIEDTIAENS
# Coagulation factor VII/tissue factor, sequence (P08709 61-212 limits assumed): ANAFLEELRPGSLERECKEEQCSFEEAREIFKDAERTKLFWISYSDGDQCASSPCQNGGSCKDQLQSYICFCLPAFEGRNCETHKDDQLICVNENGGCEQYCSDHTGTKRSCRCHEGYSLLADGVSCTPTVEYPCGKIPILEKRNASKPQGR
# Coagulation factor VII/tissue factor, sequence (P08709 213-466 limits assumed): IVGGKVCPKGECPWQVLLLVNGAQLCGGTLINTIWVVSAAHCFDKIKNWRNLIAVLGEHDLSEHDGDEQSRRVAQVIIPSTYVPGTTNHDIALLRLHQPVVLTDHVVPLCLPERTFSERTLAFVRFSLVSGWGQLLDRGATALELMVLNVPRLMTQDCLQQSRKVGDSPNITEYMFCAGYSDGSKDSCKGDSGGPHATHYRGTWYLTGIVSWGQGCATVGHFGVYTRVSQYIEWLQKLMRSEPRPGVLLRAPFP
# Coagulation factor VII/tissue factor, sequence (P13726 33-295 partner limits assumed): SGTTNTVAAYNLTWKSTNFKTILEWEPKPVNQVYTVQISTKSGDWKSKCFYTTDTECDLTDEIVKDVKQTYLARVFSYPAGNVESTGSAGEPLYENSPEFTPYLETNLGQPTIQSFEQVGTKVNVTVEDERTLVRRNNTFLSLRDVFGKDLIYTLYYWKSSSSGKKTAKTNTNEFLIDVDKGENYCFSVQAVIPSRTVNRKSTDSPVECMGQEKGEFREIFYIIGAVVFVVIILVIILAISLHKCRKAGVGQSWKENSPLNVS
Structure (SMILES),Ki (Kallikrein-1),Ki (Coagulation factor XI),Ki (Prothrombin),Ki [1],Ki (Trypsin),Ki (Coagulation factor X)
C[C@H]1COC(=O)Nc2cccc(c2)CNC(=O)C(Nc2ccc3c(N)nccc3c2)c2ccc1cc2 (stereo partly drawn),0.025 µM,9.1 µM,4.7 µM,0.14 µM,> 6.2 µM,4.5 µM
CC1COC(=O)Nc2cccc(c2)CNC(=O)C(Nc2ccc3c(N)nccc3c2)c2ccc1cc2 (stereo not drawn),–,10.8 µM,> 13 µM,–,–,2.6 µM
Cc1cc2ccc1[C@@H](C)COC(=O)Nc1cccc(c1)CNC(=O)[C@H]2Nc1ccc2c(N)nccc2c1,0.031 µM,> 14.2 µM,> 11.5 µM,4.51 µM,> 10 µM,> 13.3 µM
C[C@@H]1COC(=O)Nc2cccc(c2)CNC(=O)C(Nc2ccc3c(N)nccc3c2)c2ccc1cc2 (stereo partly drawn),0.004 µM,> 11 µM,7.4 µM,1.45 µM,> 6.2 µM,6.8 µM
Nc1nccc2cc(NC3C(=O)NCc4cccc(c4)NC(=O)OCCc4ccc3cc4)ccc12 (stereo not drawn),0.035 µM,5.7 µM,> 13 µM,0.51 µM,3.5 µM,0.61 µM
Cc1cc2ccc1[C@@H](C)COC(=O)Nc1cccc(c1)CNC(=O)[C@@H]2Nc1ccc2c(N)nccc2c1,0.025 µM,> 14.2 µM,> 11.5 µM,0.0014 µM,> 10 µM,> 13.3 µM
